This is one part of a sample in which hits are shown more often than they occur.
TbMetRS inhib – blocks T. brucei methionyl-tRNA synthetase activity; purified T. brucei MetRS, ATP depletion, Kinase-Glo luminescence; inhibition, % at 11.9 µM; 360,000 tested, 0.4% active; AID 624268;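 active = inhibition above a per-plate cutoff of the control wells' mean inhibition plus 3 SD, cut at about 5.5% in these data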;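 also: 0% = DMSO wells median and 100% = median of wells with control inhibitor compound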
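assay system = parasite MetRS enzyme | timing = 15 min preincubation, 2 h reaction, all 25 °C | evaluation = percent inhibition relative to median high and low control wells | medium = HEPES buffer containing pyrophosphatase, BSA, spermine, DTT | compound = single dose, 11.9 µM final nominal, 0.9% final DMSO | detection = Kinase-Glo luminescence, ATP depletion format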
CHOP inh – CHOP inhibition in unfolded protein response | CHO-K1 CHOP-promoter luciferase, tunicamycin-induced, 15-18 h | inhibition, % at 10 µM | 220,000 tested, 3.8% active | AID 2732;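 active = compounds that reduced the stress-induced luciferase reporter signal by more than about 70% of percent inhibition, limit read from the data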;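 also: 0% = tunicamycin plus vehicle and 100% = wells without tunicamycin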
V-ATPase pH – regulators of yeast V-ATPase proton transport; 350,000 tested, 0.37% active; response, % at 10 µM; S. cerevisiae, pHLuorin cytosolic pH fluorescence; in the data active = response mostly above about 7.3%, no sharp cut-off; inactive = mostly below about 5.4%; also: actives read high
XBP1 UPR activ – adaptive UPR (XBP1) activation. activation, % at 20 µM. CHO-XBP1 luciferase reporter, IRE1-XBP1 UPR activation, luminescence; percent of tunicamycin response, DMSO as zero. 330,000 tested, 0.33% active;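 active = versus positive control, 20 µM dose yields 30% or more activation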;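 also: 100% = tunicamycin at 10 µg/mL and 0% = DMSO only wells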
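incubation = overnight seeding at 37 °C, 6 h compound treatment at 37 °C | assay system = CHO-XBP1 cells stably carrying IRE1-XBP1-driven luciferase reporter | input = 1000 cells per well | detection = luciferase luminescence | dosing = single point, 20 µM final compound, 1% DMSO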
UPR CHOP act – apoptotic UPR (CHOP) activation | CHO-CHOP luciferase reporter, luminescence; percent of tunicamycin response over DMSO baseline | activation, % at 10 µM | 330,000 tested, 0.34% active;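 active = at 10 µM dose, activation of 40% or more, normalized to positive control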;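 also: 100% = tunicamycin at 10 µg/mL and 0% = DMSO alone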
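assay system = CHO CHOP reporter cells | amount = 500 CHO-CHOP cells per well | buffer or medium = F12 with 10% FBS | incubation = 16-18 h cell attachment, then 6 h compound exposure, 37 °C | detection = luminescence read with Steady-Glo | read-out = percent activation relative to tunicamycin control | controls = tunicamycin high control, DMSO low control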
Starred values were filed as active, the others as inactive; / = no result given.

SMILES | TbMetRS inhib | CHOP inh | V-ATPase pH | XBP1 UPR activ | UPR CHOP act
CCOC(=O)C1=CCN(S(=O)(=O)c2ccc(C)cc2)C1c1cccc2ccccc12 (stereo not drawn) | 0 | / | / | / | /
Cn1c(CC(=O)Nc2ccccc2C(F)(F)F)c(Sc2ccccc2)c2ccccc21 | 0 | 76* | 0 | -3 | -2
O=C1C(Cl)=C(N2CCCCC2)C(=O)N1Cc1ccccc1 | 0 | 96* | 0 | -2 | -1
Cc1cccc(NC(=O)COc2cccc3c2CCN(C)C3=O)c1C | 0 | 9 | 1 | -3 | 0
CCN(CC)S(=O)(=O)c1ccc(N/N=C/c2ccc(O)cc2O)nc1 | 1 | 83* | 2 | 3 | -2
COc1ccc(-c2nsc3c(N4CCCCC4)ncnc23)cc1 | 0 | 82* | 5 | -5 | -8
CCCc1cc(=O)oc2cc(OCC(=O)N(C)C)c(Cl)cc12 | -2 | 6 | 26* | -1 | -1
COc1ccc(Nc2nnc(SCC(=O)Nc3cc(C)on3)s2)cc1 | -1 | 85* | -2 | / | /
O=C(Cn1c(COc2ccccc2)nc2ccccc21)Nc1cccc(Cl)c1 | 1 | 78* | -1 | 6 | 1
Cc1ccc(C)n1-n1cnc2sc(-c3ccccc3)cc2c1=O | 0 | 79* | -2 | -2 | 1
Cc1cc(-c2ccc3c(c2)COc2c4ccccc4nn2-3)on1 | 0 | / | -3 | -2 | 1
CCOc1cc(/C=N/Nc2cccc(C(=O)O)c2)ccc1OC(=O)c1ccccc1 | 0 | 92* | 1 | -8 | -8
CCCc1nc2c(sc3nc4c(cc32)COC(C)(C)C4)c(=O)n1CCN(CC)CC | 0 | 4 | 0 | -1 | 1
O=c1c2ccccc2n(Cc2cccc(F)c2)c(=O)n1C1CCCC1 | -1 | 82* | -1 | -1 | -3
CCc1nnc(NC(=O)CSc2nc(C3CCCCC3)nc3ccccc23)s1 | 0 | 47 | 2 | -6 | -1
Nc1cc(Cl)ccc1CN1C(=O)c2ccccc2C1=O | -1 | / | / | / | /
O=C(COC(=O)CC1CC2CCC1C2)NC(=O)NCc1ccco1 (stereo not drawn) | 0 | 82* | -7 | 0 | -3
CCc1c(C)c(C#N)c2nc3ccccc3n2c1Cl | / | 110* | / | / | /
CCN=C1SC(C(=O)Nc2cc(Cl)cc(Cl)c2)CC(=O)N1CC (stereo not drawn) | 0 | 75* | 1 | 1 | 0
C#CCOCCOCCOCCNc1nc(N2CCN(C(=O)[C@H](CCC(=O)O)n3cc([C@@H](N)CCCCN)nn3)CC2)nc(N2CCN(C(=O)[C@H](CCCCN)n3cc([C@@H](N)CC(N)=O)nn3)CC2)n1 | 0 | / | 4 | -1 | 0
Cc1ccc(CNC(=O)c2ccc([N+](=O)[O-])o2)cc1 | -1 | -14 | -3 | -1 | -2
NC(=S)N/N=C1/CCSc2ccc3ccccc3c21 | 0 | 75* | 2 | -1 | -1
COc1ccc(-[n+]2c(C)cc(/C=C3\Sc4ccccc4N3C)cc2C)cc1 | 0 | 92* | 8 | 2 | 29
Cc1ccc(Cn2cc(CCC(=O)O)c3ccccc32)cc1 | 0 | / | 2 | -1 | 1
c1ccc(-c2nn3c(C4CCCCC4)nnc3s2)cc1 | -1 | 78* | -1 | 2 | 1
SMILES | TbMetRS inhib | CHOP inh | V-ATPase pH | XBP1 UPR activ | UPR CHOP act
CCOC(=O)c1cnc2c(-c3ccccc3)cnn2c1N | 0 | 80* | -1 | 1 | 6
COc1ccc(-n2c(SCC(=O)Nc3sc4c(c3C#N)CCCC4)nnc2-c2ccccc2OC)cc1 | 1 | 54 | -2 | 0 | -2
N#CC1=C(N)NC(SCc2ccc(Cl)cc2)=C(C#N)C12CCCCC2 | 0 | 61 | 11 | 5 | -1
CN1C(=O)C2(OCC(C)([N+](=O)[O-])CO2)c2ccccc21 (stereo not drawn) | -1 | / | 2 | / | /
CCOc1ccc(C(=O)NC(=S)NCc2cccnc2)cc1[N+](=O)[O-] | 0 | -23 | 1 | -1 | 0
COc1ccc2cc3c(N)nn(C(=O)Cc4c[nH]c5ccccc45)c3nc2c1 | -1 | 79* | 1 | -3 | -4
COC(=O)Cc1[nH]n(-c2nc3ccccc3s2)c(=O)c1C(C)=Nc1ccc(C)cc1 | 0 | 107* | 4 | -13 | -10
Cc1cccc(C)c1C(O)c1ncc(-c2ccccc2Cl)[nH]1 (stereo not drawn) | 0 | / | / | / | /
Cc1[nH]nc(N2CCCCC2)c1[N+](=O)[O-] | 0 | -6 | 1 | 0 | 0
CCOc1ccc(NC(=O)/C=C/c2ccc(OC)cc2)c([N+](=O)[O-])c1 | 0 | 15 | 2 | 3 | -1
NS(=O)(=O)c1ccc(CNC(=S)NC2CC2)cc1 | 0 | -1 | 0 | -1 | -2
CCN1CCN(Cc2ccc(NC(=O)c3ccc(C)c(NC(=O)C(=O)c4c[nH]c5ccccc45)c3)cc2C(F)(F)F)CC1 | 1 | 92* | 4 | 17 | 25
Cc1nn(Cc2ccc(Cl)c(Cl)c2)c(C)c1NC(=O)c1sc2ccccc2c1Cl | 0 | 61 | -3 | -1 | 1
CCCN(CCC)Cc1cc2ccccc2c2c1COC2 | -1 | 32 | -1 | 0 | -2
CC(C)=CCC[C@H](C)C[C@@H]1Cc2[nH][nH]c(=O)c2[C@@H](c2ccc(F)cc2)O1 | -1 | / | / | / | /
CCN(CC)S(=O)(=O)c1ccc(NC(=O)CSc2nnc(-c3ccc(F)cc3)o2)cc1 | -1 | 94* | -4 | -1 | 0
COc1ccc(N2CCN(C(=O)CN3CCN(c4nc(-c5ccc(F)cc5)cs4)CC3)CC2)cc1 | -1 | 80* | 1 | -1 | 6
CCN=C1SC(C(=O)Nc2ccc(Cl)c(Cl)c2)CC(=O)N1CC (stereo not drawn) | 0 | 74* | 2 | -1 | -1
COc1ccc2c(=O)c3c(=O)n(Cc4ccco4)c(-c4ccco4)nc3oc2c1 | 0 | -6 | 1 | 2 | 0
Fc1cc(NC(=S)NCc2ccc(CNC(=S)Nc3ccc(Cl)c(F)c3)cc2)ccc1Cl | 0 | 84* | -2 | -1 | 6
Cc1ccc(-c2cc(-c3ccccc3)no2)c(O)c1 | 0 | 67 | 2 | / | /
O=c1[nH]c2ccc(Cl)cc2c(-c2ccccc2)c1N1CCN(c2ccccn2)CC1 | -1 | 71* | 2 | 3 | 0
CCOC(=O)c1cnn(-c2cc(C)nc3c(-c4ccc(Cl)cc4)c(C)nn23)c1N | / | 84* | / | / | /
O=c1[nH]c(CSc2nc3ccccc3o2)nc2c1cnn2-c1ccccc1 | -1 | 74* | 3 | 2 | -1
Cc1ccc(SCC(=O)N2CCN(S(=O)(=O)c3cccs3)CC2)cc1 | 0 | / | 3 | -1 | -2
COc1cc2[nH]c(=O)n(CCC(=O)NCCCN3CCN(c4ccccc4F)CC3)c(=O)c2cc1OC | -1 | 23 | -1 | -2 | 0
CCCOC(=O)c1ccc(-c2c(C)noc2-c2ccc(OC)cc2O)o1 | -1 | 93* | 0 | -1 | -2
O=C(Nc1cc2c(cc1Cl)-c1ccc([N+](=O)[O-])cc1C2=NO)C(F)(F)F | 1 | / | -2 | / | /
O=C(CSc1ncc(-c2ccccc2)n1C1CCCC1)N1CCc2ccccc21 | 0 | 75* | -3 | 1 | 1
Cc1cc(C)n2nc(C)c(-c3ccc(Cl)cc3)c2n1 | -1 | / | 0 | 7 | 0

Screening results as filed in PubChem BioAssay.
